From ChEMBL document CHEMBL4364260, “Discovery of Ziresovir as a Potent, Selective, and Orally Bioavailable Respiratory Syncytial Virus Fusion Protein Inhibitor” (J Med Chem, 2019)
Calls of active or inactive are those of the source. The rule behind the calls is not given here.

Assays:
[1] = AUC (0 to 24 hrs) in CD-1 mouse lung at 10 mg/kg/day, po administered via gavage and measured up to 24 hrs by LC/MS/MS analysis; format: ADME, organism-based; design: dose 10 mg/kg/day, time < 24 hr, route oral
[2] = AUC (0 to 24 hrs) in CD-1 mouse plasma at 10 mg/kg/day, po administered via gavage and measured up to 24 hrs by LC/MS/MS analysis; format: ADME, organism-based; design: dose 10 mg/kg/day, time < 24 hr, route oral
[3] = Antiviral activity against Human respiratory syncytial virus A strain Long infected in human Hep2 cells assessed as reduction in virus induced cytopathic effect in presence of 40% FBS after 5 days by CCK-8 assay; format: functional, cell-based; settings: HEp-2, 120 h
Outline: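 RSV Long CPE assay with 40% FBS in place of the standard 10%. HEp-2 cells at 6000/well were infected next day at MOI 0.02 and kept 5 days with serially diluted compound. CCK-8 viability gave the 50% effective concentration.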

[4] = Plasma clearance in Wistar-Han rat at 2 mg/kg, iv or 10 mg/kg, po administered as single dose via gavage and measured up to 24 hrs by LC/MS/MS analysis; format: ADME, organism-based
Outline: (§1)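 Male Wistar-Han rats, single dose, 2 mg/kg iv and 10 mg/kg po, run by standard procedures.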

[5] = Half-life in Wistar-Han rat at 2 mg/kg, iv administered as single dose and measured up to 24 hrs by LC/MS/MS analysis; format: ADME, organism-based; settings: in vivo; outline: as §1
[6] = Volume of distribution at steady state in Wistar-Han rat at 2 mg/kg, iv or 10 mg/kg, po administered as single dose via gavage and measured up to 24 hrs by LC/MS/MS analysis; format: ADME, organism-based; settings: in vivo, read-out: Vdss; outline: as §1
Influenza A virus = experiment: Antiviral activity against Influenza A virus H1N1 infected in human Hep2 cells assessed as reduction in virus induced cytopathic effect after 5 days by CCK-8 assay; format: functional; settings: H1N1, HEp-2, 120 h
Human orthopneumovirus = experiment: Antiviral activity against Human respiratory syncytial virus A2 infected in human Hep2 cells assessed as reduction in virus induced cytopathic effect after 5 days by CCK-8 assay; format: functional, organism-based; settings: A2, HEp-2, 120 h
Outline: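 CPE protection assay in HEp-2 cells, 6000 per well, infected next day with RSV at MOI 0.02 to give about 90% cytopathic effect after 5 days. Serial compound dilutions were present during incubation. Cell viability was measured by CCK-8 at day 5 to give EC50.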

[7] = Antiviral activity against Human respiratory syncytial virus A strain Long infected in human Hep2 cells assessed as plaque reduction […] by chloro-1-naphthol staining-based assay; format: functional
Outline: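 HEp-2 monolayers in 12-well plates got 0.5 ml of 200 PFU/ml RSV Long with or without serial compound dilutions. After 2 h they were overlaid with DMEM/F12, 4% FBS, 0.55% agarose plus compound and incubated 3 days. Cells were fixed in 4% paraformaldehyde for 6 h and immunostained with anti-RSV mAb (1:300), then HRP anti-mouse. Plaques were developed with 4-chloro-1-naphthol/H2O2 and counted.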

[8] = Half-life in CD-1 mouse plasma at 10 mg/kg/day, po administered via gavage and measured up to 24 hrs by LC/MS/MS analysis; format: ADME, organism-based
[9] = Cmax in CD-1 mouse plasma at 10 mg/kg/day, po administered via gavage and measured up to 24 hrs by LC/MS/MS analysis; format: ADME, organism-based; design: dose 10 mg/kg/day, route oral
[10] = test system: Fusion glycoprotein F0 (Human respiratory syncytial virus A (strain A2)), P03420 [D486N]; experiment: Inhibition of Human respiratory syncytial virus Fusion protein D486N mutant expressed in Hep2 cells as reduction in virus induced cytopathic effect by CCK-8 assay; format: cell-based
Outline: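 HEp-2 cells were seeded at 6000/well and infected with plaque-purified RSV carrying the F-protein mutation (D486N or D489A) at MOI 0.04, with serially diluted compound. Viability was read by CCK-8 absorbance at 450 nm/650 nm, and EC50/EC90 were derived from protection against virus-induced cytopathic effect.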

[11] = Clearance in Sprague-Dawley rat at 2 mg/kg, iv or 10 mg/kg, po; format: ADME, organism-based; settings: in vivo
Outline: (§2)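 Rat single-dose PK: 2 mg/kg iv and 10 mg/kg po. Compound was given as a solution in 5% DMSO/40% PEG400/55% of 0.9% saline. Plasma CL, Vss, iv half-life, AUC and oral bioavailability were reported.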

[12] = Clearance in Beagle dog at 1 mg/kg, iv or 10 mg/kg, po; format: ADME, organism-based, Canis lupus familiaris; settings: in vivo
Outline: (§3)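 Beagle dog single-dose PK at 1 mg/kg iv and 10 mg/kg po, dosed as a solution in 12.5% captisol in water. Plasma clearance, Vss, iv T1/2, AUC and F were reported.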

[13] = Volume of distribution at steady state in Sprague-Dawley rat at 2 mg/kg, iv or 10 mg/kg, po; format: ADME, organism-based; settings: in vivo, read-out: Vdss; outline: as §2
[14] = Volume of distribution at steady state in Beagle dog at 1 mg/kg, iv or 10 mg/kg, po; format: ADME, organism-based, Canis lupus familiaris; settings: in vivo, read-out: Vdss; outline: as §3
[15] = Volume of distribution at steady state in cynomolgus monkey at 2 mg/kg, iv or 10 mg/kg, po; format: ADME, organism-based, Macaca fascicularis; settings: in vivo, read-out: Vdss
Outline: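 Cynomolgus monkeys got single doses of 2 mg/kg iv and 10 mg/kg po as a solution in 12.5% captisol in water. Plasma CL, Vss, iv T1/2, AUC and oral F were derived.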

[16] = Half-life in CD-1 mouse at 5 mg/kg, iv; format: ADME, organism-based; settings: in vivo
Outline: (§4)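 Single-dose PK in CD-1 mice: 5 mg/kg iv, 50 mg/kg po. Dosed as a solution in 5% DMSO, 40% PEG400, 55% of 0.9% NaCl. Plasma CL, Vss, iv T1/2, AUC and F were derived.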

[17] = Half-life in Beagle dog at 1 mg/kg, iv; format: ADME, organism-based, Canis lupus familiaris; settings: in vivo; outline: as §3
[18] = AUC (0 to 24 hrs) in Sprague-Dawley rat at 10 mg/kg, po; format: ADME, organism-based; design: dose 10 mg/kg, time < 24 hr, route oral; settings: in vivo
[19] = AUC (0 to 24 hrs) in Beagle dog at 10 mg/kg, po; format: ADME, organism-based, Canis lupus familiaris; design: dose 10 mg/kg, time < 24 hr, route oral; settings: in vivo
Outline: (§5)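 Single-dose PK. Dog received 1 mg/kg iv or 10 mg/kg po, and cynomolgus monkey received 2 mg/kg iv or 10 mg/kg po. Both were given as a solution in 12.5% captisol in water. Plasma AUC was taken from the oral arm, with CL, Vss, iv T1/2 and F also derived.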

[20] = AUC (0 to 24 hrs) in cynomolgus monkey at 10 mg/kg, po; format: ADME, organism-based, Macaca fascicularis; design: dose 10 mg/kg, time < 24 hr, route oral; settings: in vivo; outline: as §5
[21] = Oral bioavailability in CD-1 mouse at 50 mg/kg; format: ADME, organism-based; settings: in vivo; outline: as §4
[22] = Oral bioavailability in Beagle dog at 10 mg/kg; format: ADME, organism-based, Canis lupus familiaris; settings: in vivo; outline: as §3
Human respirovirus 1 = experiment: Antiviral activity against Human parainfluenza virus 1 infected in human Hep2 cells assessed as reduction in virus induced cytopathic effect after 5 days by CCK-8 assay; format: functional, organism-based
[23] = test system: Human parainfluenza virus 2; experiment: Antiviral activity against Human parainfluenza virus 2 infected in human Hep2 cells assessed as reduction in virus induced cytopathic effect after 5 days by CCK-8 assay; format: functional, organism-based; settings: Human orthorubulavirus 2

Cc1ccc2nc(N3CCS(=O)(=O)c4ccccc4C3)nc(NCC3(N)COC3)c2c1 [ZIRESOVIR]
AUC at 24 h [1]: 72.4 µg·h/mL
AUC at 24 h [2]: 8.38 µg·h/mL
EC50 [3]: 3 nM
EC90 [3]: 8 nM
clearance [4]: 3.48 L/h/kg
half-life [5]: 1.2 h
Vd [6]: 3.9 L/kg
EC90 (Influenza A virus): > 100000 nM
EC50 (Human orthopneumovirus): 2 nM
EC90 (Human orthopneumovirus): 3 nM
EC90 [7]: 10 nM
half-life [8]: 1.02 h
Cmax [9]: 5.09 µg/mL
EC90 [10]: > 10000 nM
clearance [11]: 3.48 L/h/kg
clearance [12]: 2.16 L/h/kg
Vd [13]: 3.9 L/kg
Vd [14]: 6.7 L/kg
Vd [15]: 1.9 L/kg
half-life [16]: 0.4 h
half-life [17]: 2.8 h
AUC(0-t) at 24 h [18]: 0.906 µg·h/mL
AUC(0-t) at 24 h [19]: 1.17 µg·h/mL
AUC(0-t) at 24 h [20]: 1.44 µg·h/mL
bioavailability [21]: 66%
bioavailability [22]: 26%
Activity (Human respirovirus 1): inactive
Activity [23]: inactive
